From ChEMBL document CHEMBL1126322, “Renin inhibitors containing alpha-heteroatom amino acids as P2 residues” (J Med Chem, 1992)

Legend:
[1] = Inhibitory activity against monkey renin in vitro.
Cathepsin D = biological target: T1, Cathepsin D (Bos taurus, UniProt P80209); experiment: Inhibitory activity against bovine cathepsin D
T1 sequence (P80209 whole entry): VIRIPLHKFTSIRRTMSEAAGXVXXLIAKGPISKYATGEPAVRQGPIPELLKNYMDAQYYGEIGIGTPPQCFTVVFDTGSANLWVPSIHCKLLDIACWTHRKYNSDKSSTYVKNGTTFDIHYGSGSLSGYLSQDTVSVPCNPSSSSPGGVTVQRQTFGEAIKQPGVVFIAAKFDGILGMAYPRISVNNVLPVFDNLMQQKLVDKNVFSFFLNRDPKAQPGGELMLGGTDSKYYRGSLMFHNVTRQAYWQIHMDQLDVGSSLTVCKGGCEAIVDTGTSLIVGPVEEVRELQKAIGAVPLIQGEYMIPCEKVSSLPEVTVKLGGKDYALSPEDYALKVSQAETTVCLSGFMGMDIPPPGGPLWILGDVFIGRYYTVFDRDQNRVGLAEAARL
Outline: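 Bovine cathepsin D activity measured in duplicate as hydrolysis of bovine hemoglobin at pH 3.2 and 37 °C, read as net absorbance at 280 nm. Percent inhibition at six inhibitor concentrations; IC50 by nonlinear regression.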

Bos taurus = organism: Bos taurus; experiment: Selectivity ratio towards cathepsin D over renin
Outline: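 Ratio of cathepsin D IC50 to monkey plasma renin IC50. […] Cathepsin D IC50 from bovine hemoglobin hydrolysis at pH 3.2, 37 °C, A280.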

Monkey [2] = experiment: Effect of compound on blood pressure in conscious, salt-depleted, normotensive, cynomolgus monkeys after oral administration of 30 mg/kg dose at 3 hours; assay type: functional, Cercopithecidae
Monkey [3] = experiment: Effect of compound on blood pressure in conscious, salt-depleted, normotensive, cynomolgus monkeys after oral administration of 30 mg/kg dose at 1 hour; assay type: functional, Cercopithecidae
Monkey [4] = experiment: Effect of compound on blood pressure in conscious, salt-depleted, normotensive, cynomolgus monkeys after oral administration of 30 mg/kg dose at 2 hours; assay type: functional, Cercopithecidae

Compound CCNC(NC(=O)C(Cc1cccc2ccccc12)Cc1cccc2ccccc12)C(=O)N[C@@H](CC(C)C)[C@@H](O)CC(=O)NC[C@@H](C)CC (stereo in doubt; 34) has an IC50 [1] of 210 nM.
C#CCOC(NC(=O)[C@H](Cc1ccccc1)NS(=O)(=O)N1CCOCC1)C(=O)N[C@@H](CC1CCCCC1)[C@@H](O)[C@@H](O)CC(C)C (stereo partly specified) showed an IC50 [1] of 0.52 nM, an IC50 (Cathepsin D) of 80.1 nM and a Selectivity (Bos taurus) of 154.
With CC(C)C[C@H](O)[C@H](O)[C@H](CC1CCCCC1)NC(=O)C(NC(=O)[C@H](Cc1ccccc1)NS(=O)(=O)N1CCOCC1)OCC(F)(F)F (stereo partly specified) the “Change in BP” value (Monkey [2]) was -2 mmHg, the “Change in BP” value (Monkey [3]) was -1 mmHg and the “Change in BP” value (Monkey [4]) was -1 mmHg. For the same compound, the IC50 (Cathepsin D) was 21.2 nM.
With CCOC(NC(=O)[C@H](Cc1ccccc1)NS(=O)(=O)N1CCOCC1)C(=O)N[C@@H](CC1CCCCC1)[C@@H](O)[C@@H](O)CC(C)C (stereo partly specified) the IC50 (Cathepsin D) was 14 nM.
In the case of CCNC(NC(=O)C(Cc1cccc2ccccc12)Cc1cccc2ccccc12)C(=O)N[C@@H](CC(C)C)[C@@H](O)CC(=O)NC[C@@H](C)CC (stereo in doubt; 33), the IC50 [1] is reported as over 1000 nM.
With CC[C@H](C)CNC(=O)C[C@H](O)[C@H](CC(C)C)NC(=O)C(NC(=O)C(Cc1cccc2ccccc12)Cc1cccc2ccccc12)Nc1ccccc1 (stereo partly specified) the IC50 [1] was 310 nM.
C=CCN(C)C(NC(=O)[C@H](Cc1ccccc1)NC(=O)OC(C)(C)C)C(=O)N[C@@H](CC1CCCCC1)[C@@H](O)[C@@H](O)CC(C)C (stereo partly specified) gave an IC50 (Cathepsin D) of 60.4 nM.
CCOC(NC(=O)C(Cc1cccc2ccccc12)Cc1cccc2ccccc12)C(=O)N[C@@H](CC(C)C)[C@@H](O)CC(=O)NC[C@@H](C)CC (stereo in doubt; 21) gave an IC50 [1] of 26 nM.
In the case of CC[C@H](C)CNC(=O)C[C@H](O)[C@H](CC(C)C)NC(=O)C(NC(=O)C(Cc1cccc2ccccc12)Cc1cccc2ccccc12)Oc1ccccc1 (stereo partly specified), the IC50 [1] is reported as 633 nM.
In the case of CCCOC(NC(=O)[C@H](Cc1ccccc1)NS(=O)(=O)N1CCOCC1)C(=O)N[C@@H](CC1CCCCC1)[C@@H](O)C(F)(F)C(=O)NCCN1CCOCC1 (stereo partly specified), the “Change in BP” value (Monkey [2]) is reported as -3 mmHg, the “Change in BP” value (Monkey [3]) is reported as 3 mmHg and the “Change in BP” value (Monkey [4]) is reported as -1 mmHg. The IC50 (Cathepsin D) was 699 nM.
Work on CC[C@H](C)CNC(=O)C[C@H](O)[C@H](CC(C)C)NC(=O)C(NC(=O)C(Cc1cccc2ccccc12)Cc1cccc2ccccc12)OC (stereo partly specified) yielded an IC50 [1] of 180 nM.
Compound C=CCSC(NC(=O)[C@H](Cc1ccccc1)NS(=O)(=O)N1CCOCC1)C(=O)N[C@@H](CC1CCCCC1)[C@@H](O)[C@@H](O)CC(C)C (stereo partly specified) has an IC50 [1] of 0.17 nM, an IC50 (Cathepsin D) of 19.4 nM and a Selectivity (Bos taurus) of 118.
CC[C@H](C)CNC(=O)C[C@H](O)[C@H](CC(C)C)NC(=O)C(NC(=O)C(Cc1cccc2ccccc12)Cc1cccc2ccccc12)[S+](C)[O-] (stereo partly specified) gave an IC50 [1] of 615 nM.
In the case of CC[C@H](C)CNC(=O)C[C@H](O)[C@H](CC(C)C)NC(=O)C(Cc1c[nH]cn1)NC(=O)C(Cc1cccc2ccccc12)Cc1cccc2ccccc12 (stereo partly specified), the IC50 [1] is reported as 85 nM.
Work on CC[C@H](C)CNC(=O)C[C@H](O)[C@H](CC(C)C)NC(=O)C(NC(=O)C(Cc1cccc2ccccc12)Cc1cccc2ccccc12)NC(C)C (stereo in doubt; 36) yielded an IC50 [1] of 500 nM.
With C=CCOC(NC(=O)[C@H](Cc1ccccc1)NS(=O)(=O)N1CCOCC1)C(=O)N[C@@H](CC1CCCCC1)[C@@H](O)[C@@H](O)CC(C)C (stereo partly specified) the IC50 [1] was 0.22 nM and the IC50 (Cathepsin D) was 10.5 nM.
In the case of CCSC(NC(=O)[C@H](Cc1ccccc1)NC(=O)OC(C)(C)C)C(=O)N[C@@H](CC1CCCCC1)[C@@H](O)[C@@H](O)CC(C)C (stereo partly specified), the IC50 [1] is reported as 1.4 nM, the IC50 (Cathepsin D) is reported as 28.1 nM and the Selectivity (Bos taurus) is reported as 20.1.
In the case of CCOC(NC(=O)C(Cc1cccc2ccccc12)Cc1cccc2ccccc12)C(=O)N[C@@H](CC(C)C)[C@@H](O)CC(=O)NC[C@@H](C)CC (stereo in doubt; 22), the IC50 [1] is reported as over 1000 nM.
With CCSC(NC(=O)[C@H](Cc1ccccc1)NS(=O)(=O)N1CCOCC1)C(=O)N[C@@H](CC1CCCCC1)[C@@H](O)[C@@H](O)CC(C)C (stereo partly specified) the “Change in BP” value (Monkey [2]) was -16 mmHg, the “Change in BP” value (Monkey [3]) was -14 mmHg and the “Change in BP” value (Monkey [4]) was -12 mmHg. The IC50 (Cathepsin D) was 10 nM.
Work on CC[C@H](C)CNC(=O)C[C@H](O)[C@H](CC(C)C)NC(=O)C(N)NC(=O)C(Cc1cccc2ccccc12)Cc1cccc2ccccc12 (stereo in doubt; 31) yielded an IC50 [1] of over 1000 nM.
For C=CCSC(NC(=O)[C@H](Cc1ccccc1)NS(=O)(=O)N1CCOCC1)C(=O)N[C@@H](CC1CCCCC1)[C@@H](O)CC(=O)NCCN1CCOCC1 (stereo partly specified), the “Change in BP” value (Monkey [2]) was -6 mmHg, the “Change in BP” value (Monkey [3]) was -3 mmHg and the IC50 [1] was 1.5 nM. The “Change in BP” value (Monkey [4]) was -7 mmHg, the IC50 (Cathepsin D) was 10 nM and the Selectivity (Bos taurus) was 6.7.
CCOC(NC(=O)[C@H](Cc1ccccc1)NS(=O)(=O)N1CCOCC1)C(=O)N[C@@H](CC1CCCCC1)[C@@H](O)CC(=O)NCCN1CCOCC1 (stereo partly specified) showed an IC50 (Cathepsin D) of over 10000 nM.
O=C(C[C@H](O)[C@H](CC1CCCCC1)NC(=O)C(Cc1cnc[nH]1)NC(=O)[C@H](Cc1ccccc1)NS(=O)(=O)N1CCOCC1)NCCN1CCOCC1 (stereo partly specified) gave an IC50 (Cathepsin D) of over 10000 nM.
For CC(C)C[C@H](O)[C@H](O)[C@H](CC1CCCCC1)NC(=O)C(Cc1cnc[nH]1)NC(=O)[C@H](Cc1ccccc1)NS(=O)(=O)N1CCOCC1 (stereo partly specified), the IC50 (Cathepsin D) was over 10000 nM.
Work on CC(C)C[C@H](O)[C@H](O)[C@H](CC1CCCCC1)NC(=O)C(NC(=O)[C@H](Cc1ccccc1)NS(=O)(=O)N1CCOCC1)Sc1cccs1 (stereo partly specified) yielded an IC50 [1] of 13 nM, an IC50 (Cathepsin D) of 470 nM and a Selectivity (Bos taurus) of 36.1.
CC[C@H](C)CNC(=O)C[C@H](O)[C@H](CC(C)C)NC(=O)C(NC(=O)C(Cc1cccc2ccccc12)Cc1cccc2ccccc12)NC(C)C (stereo in doubt; 35) showed an IC50 [1] of over 1000 nM.
For CC[C@H](C)CNC(=O)C[C@H](O)[C@H](CC(C)C)NC(=O)C(NC(=O)C(Cc1cccc2ccccc12)Cc1cccc2ccccc12)SC (stereo partly specified), the IC50 [1] was 95 nM.
In the case of CC[C@H](C)CNC(=O)C[C@H](O)[C@H](CC(C)C)NC(=O)C(NC(=O)C(Cc1cccc2ccccc12)Cc1cccc2ccccc12)S(C)(=O)=O (stereo partly specified), the IC50 [1] is reported as over 1000 nM.
CC[C@H](C)CNC(=O)C[C@H](O)[C@H](CC(C)C)NC(=O)C(N)NC(=O)C(Cc1cccc2ccccc12)Cc1cccc2ccccc12 (stereo in doubt; 32) gave an IC50 [1] of 1000 nM.
With CC[C@H](C)CNC(=O)C[C@H](O)[C@H](CC(C)C)NC(=O)C(NC(C)=O)NC(=O)C(Cc1cccc2ccccc12)Cc1cccc2ccccc12 (stereo partly specified) the IC50 [1] was 936 nM.
For CC[C@H](C)CNC(=O)C[C@H](O)[C@H](CC(C)C)NC(=O)C(NC(=O)C(Cc1cccc2ccccc12)Cc1cccc2ccccc12)Sc1ccccc1 (stereo partly specified), the IC50 [1] was 656 nM.
Work on CCCOC(NC(=O)[C@H](Cc1ccccc1)NS(=O)(=O)N1CCOCC1)C(=O)N[C@@H](CC1CCCCC1)[C@@H](O)[C@@H](O)CC(C)C (stereo partly specified) yielded an IC50 (Cathepsin D) of 22 nM.
For CCCOC(NC(=O)[C@H](Cc1ccccc1)NS(=O)(=O)N1CCOCC1)C(=O)N[C@@H](CC1CCCCC1)C(=O)C(F)(F)C(=O)NCCN1CCOCC1 (stereo partly specified), the “Change in BP” value (Monkey [2]) was -9 mmHg, the “Change in BP” value (Monkey [3]) was -10 mmHg and the IC50 [1] was 2.1 nM. The “Change in BP” value (Monkey [4]) was -10 mmHg, the IC50 (Cathepsin D) was 131 nM and the Selectivity (Bos taurus) was 65.5.
